# Data: PubChem BioAssay
# Activity calls are given as the source filed them.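 How the source made its calls, unless noted: active means GFP response above 150% of the DMSO level; inconclusive means fewer than 70 events counted for a yeast strain; inactive means the rest.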
# Legend:
# [1] = RPL19A-GFP modulators, yeast TOR pathway, confirmation, cell-based, S. cerevisiae, flow cytometry, cherry picks, mother/daughter gates (AID 2270;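 active means GFP response below 50% of the DMSO control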); conditions: S. cerevisiae RPL19A-GFP strain, 3 h, at 10 µM, stronger effect = lower value, 100 = same GFP as DMSO wells
# [2] = LAP4-GFP expression modulators in yeast, confirmation, cell-based, cherry picks, flow cytometry, mother/daughter gates (AID 2271;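 active means GFP response above 150% of the DMSO control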;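 further: ratio of sample to DMSO plate mean so 100% equals DMSO level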); conditions: S. cerevisiae LAP4-GFP strain, 3 h, at 10 µM, stronger effect = higher value, 100 means same as DMSO control
# Summary of the method: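 System: GFP-fusion yeast strain | Input: Yeast cells seeded at OD600 of 0.2 | Technique: HT flow cytometry, GFP fluorescence channel | Read-out: % GFP response vs DMSO | Dosing: Single test-compound dose, 10 µM final | Controls: Positive rapamycin (400 ng/mL), negative DMSO | Times: 3 h treatment at 30 °C with rotation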
# [3] = modulators of MEP2-GFP levels in yeast, confirmation, S. cerevisiae, flow cytometry GFP, cherry picks (AID 2272;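 active means GFP response above 150% of the DMSO control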;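 further: ratio of well signal to plate DMSO mean so 100% equals DMSO level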); conditions: S. cerevisiae MEP2-GFP strain, 3 h, at 10 µM, stronger effect = higher value
# [4] = AGP1-GFP expression modulators, hit retest, confirmation, cell-based, flow cytometry, S. cerevisiae, cherry picks (AID 2273);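 further: median GFP channel fluorescence over the whole cell population gate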; conditions: S. cerevisiae AGP1-GFP strain, 3 h, at 10 µM
# [5] = modulators of CIT2-GFP expression in yeast, confirmation, S. cerevisiae, GFP fusion, cherry picks, mother/daughter gates (AID 2274); conditions: S. cerevisiae CIT2-GFP strain, flow cytometry, 3 h, at 10 µM, stronger effect = higher value
# [6] = measured here: daughter cell gate
# [7] = measured here: mother cell gate
# [8] = measured here: daughter cell gate response
# [9] = measured here: mother cell gate response
SMILES,GFP response vs DMSO [1],"GFP response vs DMSO [1, 6] [%]","GFP response vs DMSO [1, 7] [%]",GFP response relative to DMSO [2],"GFP response relative to DMSO [2, 8] [%]","GFP response relative to DMSO [2, 9] [%]",GFP response vs DMSO [3],"GFP response, % of DMSO [4]","GFP response, % of DMSO [5]","GFP response, % of DMSO [5, 6] [%]","GFP response, % of DMSO [5, 7] [%]"
COc1cccc2c1Oc1ncccc1N(C(=O)CCC(=O)NCc1ccccc1F)C2,100% (inactive),101,101,142% (inactive),147,139,135% (inactive),105% (inactive),148% (inactive),150,147
CCOC(=O)c1sc(NC(=O)c2ccc3ncsc3c2)nc1C,98% (inactive),95,94.8,95.3% (inactive),96,93.4,110% (inactive),96.4% (inactive),98.6% (inactive),95.8,93.8
COc1ccc(/C=C/C(=O)c2c(O)cc(C)oc2=O)c(OC)c1,104% (inactive),101,103,102% (inactive),101,103,103% (inactive),100% (inactive),95.9% (inactive),95.6,90.7
COc1ccc(C2CC(c3ccccc3)=NN2S(=O)(=O)c2ccc(C)cc2)c(OC)c1 (stereo not drawn),102% (inactive),98.8,100,102% (inactive),99.1,104,103% (inactive),101% (inactive),102% (inactive),99.2,99.3
CC(=O)SC(C[N+](=O)[O-])c1cn(C(C)=O)c2ccccc12 (stereo not drawn),98.6% (inactive),102,90.1,242% (active),216,236,96.8% (inactive),98% (inactive),94.4% (inactive),97.4,88.2
Cc1cccc(Cn2cc(/C=C/[N+](=O)[O-])c3ccccc32)c1,106% (inactive),103,98,111% (inactive),107,114,103% (inactive),101% (inactive),97.3% (inactive),95.6,93.2
COc1ccc(Cc2nnc(NC(=O)c3ccccc3F)s2)cc1,97.6% (inactive),96.4,98.5,101% (inactive),105,101,100% (inactive),98.3% (inactive),100% (inactive),99.7,97.7
CCS(=O)(=O)N1N=C(c2ccccc2)CC1c1ccc2nccnc2c1 (stereo not drawn),98.4% (inactive),98.9,99.3,105% (inactive),103,104,116% (inactive),104% (inactive),105% (inactive),105,107
O=C(O)c1ccc(/C=N/NC(=O)c2ccc(Br)cc2)cc1,102% (inactive),100,102,98.2% (inactive),95.9,98.4,101% (inactive),99.8% (inactive),94.4% (inactive),93.8,94.4
Cc1ccc(NC(=O)CCCSc2nc3ccccc3[nH]2)cc1,99.6% (inactive),99.1,100,96.1% (inactive),98.2,98.2,98.8% (inactive),106% (inactive),113% (inactive),111,114
CCOC(=O)c1ccc(NC(=O)c2nc(S(=O)(=O)Cc3ccccc3)ncc2Cl)cc1,99.5% (inactive),99,98.9,93.8% (inactive),95.6,95.2,102% (inactive),101% (inactive),97.8% (inactive),94.8,97.7
O=C1C2C3C=CC(CNS(=O)(=O)c4ccccc4[N+](=O)[O-])(O3)C2C(=O)N1c1ccccc1 (stereo not drawn),97.6% (inactive),97.3,97.3,98.6% (inactive),99.7,98.2,101% (inactive),101% (inactive),107% (inactive),106,107
CCN(CC)CCCN(C(=O)c1ccc(Br)cc1)c1nc(-c2ccc(OC)cc2)cs1,96.5% (inactive),97.3,96.9,95.3% (inactive),99,94.4,101% (inactive),97.9% (inactive),95.8% (inactive),95.8,98.2
COc1cccc(C2CC(c3c(-c4ccccc4)c4cc(Cl)ccc4[nH]c3=O)=NN2S(C)(=O)=O)c1OC (stereo not drawn),94.3% (inactive),96.5,95,100% (inactive),101,99.5,99.5% (inactive),102% (inactive),101% (inactive),102,98
Cc1ccccc1N1C(=O)C(Cl)=C(N2CCN(c3ccccc3)CC2)C1=O,100% (inactive),98.7,100,101% (inactive),102,102,100% (inactive),93% (inactive),95.2% (inactive),94.8,94.4
CS(=O)(=O)N1N=C(c2ccc(Br)cc2)CC1c1ccc2c(c1)OCO2 (stereo not drawn),102% (inactive),101,102,105% (inactive),104,104,114% (inactive),99.3% (inactive),109% (inactive),111,107
N=c1n(CCN2CCCCC2)c2ccccc2n1CC(=O)c1ccc(Cl)c(Cl)c1,99.5% (inactive),99,100,101% (inactive),100,102,100% (inactive),99.4% (inactive),96.5% (inactive),93.2,78.3

SMILES,GFP response vs DMSO [1],"GFP response vs DMSO [1, 6] [%]","GFP response vs DMSO [1, 7] [%]",GFP response relative to DMSO [2],"GFP response relative to DMSO [2, 8] [%]","GFP response relative to DMSO [2, 9] [%]",GFP response vs DMSO [3],"GFP response, % of DMSO [4]","GFP response, % of DMSO [5]","GFP response, % of DMSO [5, 6] [%]","GFP response, % of DMSO [5, 7] [%]"
Cc1ccc(C2=NN(S(C)(=O)=O)C(c3ccc4c(c3)OCO4)C2)cc1 (stereo not drawn),101% (inactive),99.6,102,116% (inactive),115,115,141% (inactive),103% (inactive),129% (inactive),130,119
COCCn1c(=N)c(C(=O)NCc2ccco2)cc2c(=O)n3ccccc3nc21,100% (inactive),95.3,93.5,96.5% (inactive),96,86.3,95.2% (inactive),102% (inactive),100% (inactive),97.6,97.1
Cc1ccc(S(=O)(=O)N(Cc2ccccc2)Cc2ccco2)cc1,102% (inactive),103,104,87.8% (inactive),87.9,90.1,97.8% (inactive),97.8% (inactive),106% (inactive),105,104
O=[N+]([O-])/C=C/c1cn(Cc2ccccc2)c2ccccc12,103% (inactive),98.1,98.2,134% (inactive),131,138,102% (inactive),98.3% (inactive),96.5% (inactive),94.8,91.2
O=C(Nc1nc(-c2ccc(Cl)cc2)cs1)c1cccnc1,96.8% (inactive),87.8,98.3,105% (inactive),101,104,99% (inactive),99.4% (inactive),95.9% (inactive),93.8,95.6
CCOC(=O)c1ccc(NC(=O)CCc2nc(-c3ccc(Cl)cc3)no2)cc1,99.4% (inactive),100,101,99.2% (inactive),99.2,100,98.3% (inactive),95.4% (inactive),105% (inactive),105,104
CC(=O)NN1C(=O)/C(=C/c2ccc(Br)o2)SC1=S,103% (inactive),101,102,128% (inactive),122,126,139% (inactive),111% (inactive),153% (active),150,150
O=C1/C(=C\c2ccc(O)c(O)c2)SC(=S)N1Cc1ccccc1,100% (inactive),99.1,100,116% (inactive),117,116,141% (inactive),97.2% (inactive),113% (inactive),119,108
Cc1ccc(S(=O)(=O)c2ncccc2[N+](=O)[O-])cc1,92.2% (inactive),93.2,89.1,129% (inactive),123,131,105% (inactive),109% (inactive),94.4% (inactive),97.4,91.9
O=C(/C=C/c1ccccc1)c1ccccc1O,103% (inactive),105,103,130% (inactive),130,129,153% (inactive),108% (inactive),137% (inactive),139,132
CCCc1[nH]nc2c1C1(C(=O)N(C(C)C)c3ccccc31)C(C#N)=C(N)O2 (stereo not drawn),98.2% (inactive),99.8,98.2,96.5% (inactive),104,96.4,106% (inactive),99.1% (inactive),98.6% (inactive),101,99.3
CCCC(=O)Nc1ccc(C(=O)/C=C/c2ccc(SC)cc2)cc1,99.5% (inactive),98.1,99.2,105% (inactive),103,105,102% (inactive),97.2% (inactive),95.2% (inactive),94.8,93.4
CC1(C)CC(=O)C(C(C2=C(O)CC(C)(C)CC2=O)c2cccs2)C(=O)C1 (stereo not drawn),100% (inactive),103,101,100% (inactive),102,100,97.5% (inactive),94.3% (inactive),101% (inactive),102,99.1
CCOc1ccc2nc(SCC(=O)NCC3CCCO3)c(C#N)cc2c1 (stereo not drawn),97.8% (inactive),95.9,99.2,99.8% (inactive),100,101,97.8% (inactive),96.3% (inactive),90% (inactive),91.5,88
COc1ccc(OC)c(C2CC(c3c(-c4ccccc4)c4cc(Cl)ccc4[nH]c3=O)=NN2S(C)(=O)=O)c1 (stereo not drawn),100% (inactive),99,102,92.6% (inactive),92.5,97.2,100% (inactive),96.1% (inactive),97.8% (inactive),96.5,97.7
CCOc1ccc2ccccc2c1C(=O)N1CCN(c2ccccc2)CC1,97.8% (inactive),98.4,96.3,105% (inactive),105,105,99.3% (inactive),98.4% (inactive),93.1% (inactive),94,93.8
